High-throughput results deposited in PubChem BioAssay by Broad Institute.
ARNT-TACC3 inh – disruptors of ARNT/TACC3 protein interaction, primary screen, biochemical, AlphaScreen, single concentration | AlphaScreen His-ARNT PAS-B/GST-TACC3 binding, luminescence; TACC3 fragment carries E629A point mutation | inhibition, % at 9.99 µM | 390,000 tested, 0.66% active;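 active means mean inhibition of replicates at least 50% and at least half of replicates each reaching 50%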;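 further: 0% = complete ARNT plus TACC3 wells and 100% = ARNT alone without TACC3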
CAL PDZ FP-1 – CAL PDZ peptide-binding inhibitors, primary screen, biochemical, fluorescence polarization, Cer-tagged CAL PDZ, HTS; 330,000 tested, 0.02% active; purified CAL PDZ, TMR-peptide fluorescence polarization, 1 h; inhibition, % at 20 µM;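 active means highest replicate inhibition of at least 40%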;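 further: plate controls were DMSO neutral control wells for no effect and unlabeled competitor peptide control wells for full effect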
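Material: tagged CAL PDZ protein CerCALP, purified; buffer or medium: sodium phosphate/NaCl buffer pH 7.4 with TCEP, IgG, Thesit; also added: fluorescent TMR peptide probe; schedule: 1 h incubation at room temperature before polarization reading; technique: fluorescence polarization from S- and P-plane intensities, G-factor corrected; control set: unlabelled peptide and DMSO controls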
CaV13 FRET inh – Primary screen for inhibitors of IQ motif and Ca2+-dependent inactivation inhibitor domain binding in CACNA1D, Förster resonance energy transfer in living cells, …. HEK cells, CFP/YFP FRET ICDI-IQ, plate reader, 10 min; percent FRET-ratio fall versus neutral wells. inhibition, % at 12.3 µM. 340,000 tested, 0.098% active. AID 743397;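 active means mean replicate inhibition of at least 30% and at least 1% of replicates passing that level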;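 further: 0% = median of the neutral control wells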
CAL PDZ FP-2 – untagged CAL PDZ binding inhibitors, primary screen, biochemical, fluorescence polarization, HTS; 300,000 tested, 0.92% active; AID 602252, 2012; Golgi-associated PDZ and coiled-coil motif-containing protein (Homo sapiens), Q9HD26; inhibition, % at 24.9 µM; purified CAL PDZ, TMR-peptide fluorescence polarization, 1 h;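 active means mean inhibition of at least 30% with at least half of replicates also reaching 30%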;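 further: 0% = DMSO neutral control and 100% = excess unlabeled competitor peptide PRC23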
Active calls of the source: *. Shown are actives, neighbours in structure and some others; about 1.2% of the full set was active somewhere.

What do the screens show for `CCOC(=O)NC(=O)COC(=O)CCCSc1nc2ccccc2s1`?
ARNT-TACC3 inh: -1; CAL PDZ FP-1: 71*; CaV13 FRET inh: 9; CAL PDZ FP-2: -1

How did O=C(COC(=O)c1cncc(Br)c1)Nc1nnc(-c2ccccc2)o1 do in these assays?
ARNT-TACC3 inh: -3; CAL PDZ FP-1: 4; CaV13 FRET inh: -7; CAL PDZ FP-2: -3

How did CSCC(C)N1CCC(n2nccc2NC(=O)CCCc2ccccc2)CC1 (stereo not drawn) do in these assays?
ARNT-TACC3 inh: 5; CAL PDZ FP-1: -2; CaV13 FRET inh: -5; CAL PDZ FP-2: 0

Results for COc1ccc2c(-c3ccc(OCCN4CCCCC4)cc3)c(-c3ccccc3OC)sc2c1 ?
ARNT-TACC3 inh: 7; CAL PDZ FP-1: -1; CAL PDZ FP-2: 32*

How did O=C(NCc1cccs1)C1CCCN1S(=O)(=O)c1ccccc1F (stereo not drawn) do in these assays?
ARNT-TACC3 inh: -19; CaV13 FRET inh: -4; CAL PDZ FP-2: 86*

Results for CCOC(=O)C1=C(CC)Nc2ccccc2N/C1=N\S(=O)(=O)c1cccc(C(C)=O)c1 ?
ARNT-TACC3 inh: -5; CAL PDZ FP-1: 0; CaV13 FRET inh: -6; CAL PDZ FP-2: 55*

Results for C[C@@H]1CN([C@@H](C)CO)S(=O)(=O)c2ccc(-c3ccncc3)cc2O[C@H]1CN(C)C(=O)c1ccc2c(c1)OCO2 ?
ARNT-TACC3 inh: 2

What do the screens show for `CC(C)NC(=O)Nc1ccc2c(c1)CC(=O)N([C@@H](C)CO)C[C@H](C)[C@H](CN(C)Cc1ccc(Oc3ccccc3)cc1)O2`?
ARNT-TACC3 inh: 33

Results for CN(C)CCCN(C(=O)c1ccc(S(=O)(=O)N(C)Cc2ccccc2)cc1)c1nc2cc3c(cc2s1)OCO3 ?
ARNT-TACC3 inh: -3; CAL PDZ FP-1: -1; CaV13 FRET inh: -3; CAL PDZ FP-2: 42*

What do the screens show for `O=C(O)CCNc1ccc(NCCC(=O)O)c2c1C(=O)c1ccccc1C2=O`?
CAL PDZ FP-1: -3; CaV13 FRET inh: -5; CAL PDZ FP-2: 4

What do the screens show for `COCCNC(=S)N(CCO)Cc1cc2cc3c(cc2[nH]c1=O)OCCO3`?
ARNT-TACC3 inh: 49*; CAL PDZ FP-1: -1; CaV13 FRET inh: -2

How did O=C(C[C@@H]1C=C[C@H](NC(=O)CC2CC2)[C@H](CO)O1)NCc1ccc(-c2ccccc2)cc1 do in these assays?
ARNT-TACC3 inh: 14

Results for COc1ccc(C(=O)Nc2nnc(C3=COCCO3)o2)cc1OC ?
ARNT-TACC3 inh: 37*; CAL PDZ FP-1: 0; CaV13 FRET inh: -6; CAL PDZ FP-2: -2

How did COc1ccc(-n2c(=O)c3ccccc3c3ccccc3c2=O)c(OC)c1 do in these assays?
ARNT-TACC3 inh: -4; CAL PDZ FP-1: 0; CaV13 FRET inh: -6; CAL PDZ FP-2: -1

What do the screens show for `Cc1cccc(NC(=S)NCc2ccc3c(c2)OCO3)c1C`?
ARNT-TACC3 inh: -1; CAL PDZ FP-1: -2; CaV13 FRET inh: -5; CAL PDZ FP-2: 50*

Results for Cc1ccc(C(=O)N/C(=C\c2cccs2)C(=O)NCCCn2ccnc2)cc1C ?
ARNT-TACC3 inh: 71*; CAL PDZ FP-1: 1; CaV13 FRET inh: -7; CAL PDZ FP-2: 0

Results for CC12CC(NC(=O)N1c1cccc(C(=O)Nc3ncn[nH]3)c1)c1ccccc1O2 (stereo not drawn) ?
ARNT-TACC3 inh: 21*; CAL PDZ FP-1: -1; CaV13 FRET inh: -1; CAL PDZ FP-2: 1

Results for CCC(C(=O)Nc1ccccc1)c1ccccc1 (stereo not drawn) ?
ARNT-TACC3 inh: 0; CAL PDZ FP-1: 0; CaV13 FRET inh: -3; CAL PDZ FP-2: -1

Results for CCc1c(C)nc(SCC(=O)N2CCN(c3ccccc3OC)CC2)[nH]c1=O ?
ARNT-TACC3 inh: -8; CAL PDZ FP-1: -2; CaV13 FRET inh: -5; CAL PDZ FP-2: -4

Results for Cn1cnc(S(=O)(=O)N2CCCCN3[C@@H](CO)[C@H](c4ccc(C#CC5CC5)cc4)[C@@H]3C2)c1 ?
ARNT-TACC3 inh: 3

How did CCCCOc1ccc(C(=O)NCC(=O)NCc2ccncc2)cc1 do in these assays?
ARNT-TACC3 inh: -22; CAL PDZ FP-1: 0; CaV13 FRET inh: -6; CAL PDZ FP-2: -2

What do the screens show for `CC(C)=NNc1ncnc2nc[nH]c12`?
ARNT-TACC3 inh: 72*; CAL PDZ FP-1: -1; CaV13 FRET inh: -16; CAL PDZ FP-2: -3

How did CC(=O)Nc1cccc(Oc2nc(-c3ccccn3)nc3ccccc23)c1 do in these assays?
ARNT-TACC3 inh: 48*; CAL PDZ FP-1: -1; CaV13 FRET inh: -5

How did O=C(O)c1cccc(Cn2c(Cl)c(/C=N/NC(=O)c3ccc(O)cc3)sc2=O)c1 do in these assays?
ARNT-TACC3 inh: 41*; CAL PDZ FP-1: -3; CaV13 FRET inh: -6; CAL PDZ FP-2: -5

Results for CCNC(=O)C[C@H]1CC[C@H]2[C@H](COc3ccc(NC(=O)c4cscn4)cc3C(=O)N2C)O1 ?
ARNT-TACC3 inh: 4

How did C[C@H](CO)N1C[C@H](C)[C@H](CN(C)C(=O)Nc2ccc3c(c2)OCO3)Oc2ccc(NC(=O)c3ccncc3)cc2C1=O do in these assays?
ARNT-TACC3 inh: -5

What do the screens show for `O=C(C[C@H]1CC[C@H](NC(=O)c2cccnc2)[C@H](CO)O1)NCCN1CCCCC1`?
ARNT-TACC3 inh: -9

Results for CN(C)C(=O)c1ccc(-c2ccc([C@@H]3[C@H](CO)N4CCCCN(CC5CC5)C[C@@H]34)cc2)cc1 ?
ARNT-TACC3 inh: -2

What do the screens show for `O=S(=O)(CC(O)CS(=O)(=O)c1ccc(Cl)cc1)c1ccccc1` (stereo not drawn)?
ARNT-TACC3 inh: -1; CAL PDZ FP-1: 0; CaV13 FRET inh: -2; CAL PDZ FP-2: 42*

What do the screens show for `NC(=O)c1ccnc2c(O)cccc12`?
ARNT-TACC3 inh: 73*; CAL PDZ FP-1: 0; CaV13 FRET inh: -5; CAL PDZ FP-2: 1

Results for CCC(C(=O)NN1C(=O)c2ccccc2C1=O)c1ccccc1 (stereo not drawn) ?
ARNT-TACC3 inh: -4; CAL PDZ FP-1: 45*; CaV13 FRET inh: -1; CAL PDZ FP-2: -6

What do the screens show for `CC(C1CC1)N(Cc1ccccc1)C(=O)NC(=O)c1ccccc1` (stereo not drawn)?
ARNT-TACC3 inh: -3; CAL PDZ FP-1: -1; CaV13 FRET inh: -6; CAL PDZ FP-2: -2

What do the screens show for `O=C(C[C@@H]1C[C@H]2c3cc(NC(=O)C4CCOCC4)ccc3O[C@H]2[C@H](CO)O1)NCc1ccccn1`?
ARNT-TACC3 inh: -5

How did O=C(C[C@H]1C[C@H]2c3cc(NC(=O)C4CCC4)ccc3O[C@H]2[C@@H](CO)O1)NCc1cccc(F)c1 do in these assays?
ARNT-TACC3 inh: 3
